Converted amounts (≈) assume the structure as drawn. The source made the active and inactive calls. The calls are words filed in the database; no cut-off is given here.
Legend:
[1] = test system: Salmonella typhimurium; experiment: Antibacterial activity against Salmonella Typhimurium NCTC 74 at 5 ug/ml after 24 hrs by agar dilution method; assay type: functional, organism-based; conditions: Salmonella enterica subsp. enterica serovar Typhimurium
Outline: (§1)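 Agar dilution MIC. Compound dissolved in sterile 0.2% DMSO, diluted in distilled water and mixed into molten nutrient agar (pH 7.2–7.4) at 5, 10, 25, 50; plate with 0.2% DMSO as control. Gram-positives grown 18 h in nutrient broth, Gram-negatives in peptone water. Stationary-phase suspension set to 0.5 McFarland, diluted 1:100, spot-inoculated at about 10^5 CFU per loopful. Plates held 24 h at 37 °C (up to 72 h if needed). MIC is the lowest level with no growth.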

[2] = test system: Staphylococcus aureus; experiment: Antibacterial activity against Staphylococcus aureus ML6 at 25 ug/ml after 24 hrs by agar dilution method; assay type: functional; conditions: ML6, 24 h; outline: as §1
[3] = test system: Bacillus licheniformis; experiment: Antibacterial activity against […] Bacillus licheniformis NCTC 10341 at 5 ug/ml after 24 hrs by agar dilution method; assay type: functional, organism-based; outline: as §1
[4] = test system: Leishmania donovani; experiment: Antileishmanial activity against Leishmania donovani MHOM/IN/1983/AG83 promastigotes assessed as induction of vacuolization at 11.5 ug/ml after 2 hrs by transmission electron microscopy; assay type: functional, organism-based
Outline: (§2)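 Log-phase promastigotes, grown at 22 °C in M199 with 10% FBS, were exposed for 2 h to the compound; controls received 0.1% DMSO alone. Cells were then sectioned, stained on copper grids with uranyl acetate and lead acetate for 10-15 min each, and examined by TEM for ultrastructural changes.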

[5] = test system: Shigella dysenteriae; experiment: Antibacterial activity against Shigella dysenteriae 7 NCTC 519/66 at 10 ug/ml after 24 hrs by agar dilution method; assay type: functional; conditions: 7 NCTC 519/66, 24 h
[6] = test system: Vibrio cholerae; experiment: Antibacterial activity against Vibrio cholerae 569B at 25 ug/ml after 24 hrs by agar dilution method; assay type: functional
[7] = test system: Escherichia coli; experiment: Antibacterial activity against Escherichia coli K-12 Row at 25 ug/ml after 24 hrs by agar dilution method; assay type: functional, organism-based; outline: as §1
[8] = test system: Proteus mirabilis; experiment: Antibacterial activity against Proteus mirabilis 175 at 50 ug/ml after 24 hrs by agar dilution method; assay type: functional; conditions: Proteus mirabilis, 175, 24 h; outline: as §1
[9] = test system: Staphylococcus aureus; experiment: Antibacterial activity against Staphylococcus aureus ML145 at 10 ug/ml after 24 hrs by agar dilution method; assay type: functional; conditions: ML145, 24 h; outline: as §1
[10] = test system: Vibrio cholerae; experiment: Antibacterial activity against Vibrio cholerae 582 at 5 ug/ml after 24 hrs by agar dilution method; assay type: functional; conditions: Vibrio cholerae, 582, 24 h
[11] = test system: Bacillus licheniformis; experiment: Antibacterial activity against […] Bacillus licheniformis NCTC 10341 at 50 ug/ml after 24 hrs by agar dilution method; assay type: functional; conditions: NCTC 10341, 24 h; outline: as §1
[12] = test system: Leishmania donovani; experiment: Antileishmanial activity against Leishmania donovani MHOM/IN/1983/AG83 promastigotes infected BALB/c mouse assessed as liver weight at 5.5 mg/kg, ip administered two times per week for 4 weeks; assay type: functional; conditions: route intraperitoneal
Outline: (§3)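 BALB/c mice (4-6 weeks) were infected iv with 2 × 10^7 freshly transformed promastigotes. One month later, groups were dosed ip in 0.2% Tween 80 in PBS (0.02 M), twice weekly for one month (8 doses); controls got vehicle only. Mice were killed one month post-treatment and spleen and liver were weighed. Parasite load came from Giemsa impression smears as organ weight (mg) × amastigotes per cell nucleus × 2 × 10^5. Values are mean ± S.E. of 5 mice; unpaired t-test.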

[13] = test system: Vibrio cholerae; experiment: Antibacterial activity against Vibrio cholerae 582 at 10 ug/ml after 24 hrs by agar dilution method; assay type: functional; conditions: Vibrio cholerae, 582, 24 h
[14] = test system: Leishmania donovani; experiment: Antileishmanial activity against Leishmania donovani MHOM/IN/1983/AG83 promastigotes assessed as induction of membrane blebbing at 2 ug/ml after 2 hrs by transmission electron microscopy; assay type: functional, organism-based; outline: as §2
[15] = test system: Staphylococcus aureus; experiment: Antibacterial activity against Staphylococcus aureus ML145 at 5 ug/ml after 24 hrs by agar dilution method; assay type: functional; conditions: ML145, 24 h; outline: as §1
[16] = test system: Salmonella typhimurium; experiment: Antibacterial activity against Salmonella Typhimurium NCTC 74 at 50 ug/ml after 24 hrs by agar dilution method; assay type: functional, Salmonella enterica subsp. enterica serovar Typhimurium; conditions: Salmonella enterica, NCTC 74, 24 h; outline: as §1
[17] = test system: Mus musculus; experiment: Toxicity in BALB/c mouse assessed as effect on serum glutamate pyruvate transaminase levels at 5.5 mg/kg, ip administered two times per week for 4 weeks; assay type: organism-based; design: dose 5.5 mg/kg, route intraperitoneal; conditions: in vivo, 672 h
Outline: (§4)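 Normal BALB/c mice were dosed ip twice per week for 4 weeks. Blood was collected one month after treatment, and serum SGPT and SGOT (IU/l) and blood urea (mg/dl) were measured with commercial kits and compared with untreated normal mice.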

[18] = test system: Mus musculus; experiment: Toxicity in BALB/c mouse assessed as effect on serum glutamate oxaloacetate transaminase levels at 5.5 mg/kg, ip administered two times per week for 4 weeks; assay type: organism-based; design: dose 5.5 mg/kg, route intraperitoneal; conditions: in vivo, 672 h; outline: as §4
[19] = test system: Pseudomonas aeruginosa; experiment: Antibacterial activity against Pseudomonas aeruginosa ATCC 27853 after 24 hrs by agar dilution method; assay type: functional; conditions: ATCC 27853, 24 h; outline: as §1
[20] = test system: Bacillus licheniformis; experiment: Antibacterial activity against […] Bacillus licheniformis NCTC 10341 at 25 ug/ml after 24 hrs by agar dilution method; assay type: functional, organism-based; outline: as §1
[21] = test system: Leishmania donovani; experiment: Antileishmanial activity against Leishmania donovani MHOM/IN/1983/AG83 promastigotes infected BALB/c mouse assessed as spleen weight at 12.5 mg/kg, ip administered two times per week for 4 weeks; assay type: functional; conditions: route intraperitoneal; outline: as §3
[22] = test system: Leishmania donovani; experiment: Antileishmanial activity against Leishmania donovani MHOM/IN/1983/AG83 promastigotes assessed as induction of chromatin condensation at 11.5 ug/ml after 2 hrs by transmission electron microscopy; assay type: functional, organism-based
[23] = Toxicity against golden Syrian hamster peritoneal macrophages; assay type: cell-based, Mesocricetus auratus; conditions: macrophage
[24] = test system: Proteus mirabilis; experiment: Antibacterial activity against Proteus mirabilis 175 at 25 ug/ml after 24 hrs by agar dilution method; assay type: functional, organism-based; outline: as §1
[25] = test system: Shigella dysenteriae; experiment: Antibacterial activity against Shigella dysenteriae 7 NCTC 519/66 at 25 ug/ml after 24 hrs by agar dilution method; assay type: functional; conditions: 7 NCTC 519/66, 24 h
[26] = test system: Leishmania donovani; experiment: Antileishmanial activity against Leishmania donovani MHOM/IN/1983/AG83 promastigotes assessed as induction of chromatin condensation at 2 ug/ml after 2 hrs by transmission electron microscopy; assay type: functional, organism-based
[27] = Down regulation of IL6 release Leishmania donovani MHOM/IN/1983/AG83 infected bacterial liposaccharide-stimulated golden Syrian hamster peritoneal macrophages; assay type: functional, cell-based; conditions: Mesocricetus auratus; Macrophage
[28] = test system: Leishmania donovani; experiment: Antileishmanial activity against Leishmania donovani MHOM/IN/1983/AG83 promastigotes assessed as induction of membrane blebbing at 11.5 ug/ml after 2 hrs by transmission electron microscopy; assay type: functional, organism-based; outline: as §2
[29] = test system: Shigella dysenteriae; experiment: Antibacterial activity against Shigella dysenteriae 6 NCTC 100/54 at 10 ug/ml after 24 hrs by agar dilution method; assay type: functional, organism-based
[30] = test system: Mus musculus; experiment: Toxicity in BALB/c mouse assessed as effect on serum glutamate oxaloacetate transaminase levels at 12.5 mg/kg, ip administered two times per week for 4 weeks; assay type: organism-based; design: dose 12.5 mg/kg, route intraperitoneal; conditions: in vivo, 672 h; outline: as §4
[31] = test system: Vibrio cholerae; experiment: Antibacterial activity against Vibrio cholerae 569B at 10 ug/ml after 24 hrs by agar dilution method; assay type: functional, organism-based
[32] = test system: Proteus mirabilis; experiment: Antibacterial activity against Proteus mirabilis 7 at 50 ug/ml after 24 hrs by agar dilution method; assay type: functional; conditions: Proteus mirabilis, 7, 24 h; outline: as §1
[33] = test system: Escherichia coli; experiment: Antibacterial activity against Escherichia coli ATCC 25938 at 10 ug/ml after 24 hrs by agar dilution method; assay type: functional, organism-based; outline: as §1
[34] = test system: Staphylococcus aureus; experiment: Antibacterial activity against Staphylococcus aureus ML145 ug/ml after 24 hrs by agar dilution method; assay type: functional; conditions: ML145, 24 h; outline: as §1

**Q.** For `Clc1ccc(OCOc2ccc(Cl)c3cccnc23)c2ncccc12`, which Activity [1] is on record?
**A.** The Activity was “inactive”.

**Q.** What about the inhibition at 25 µg/mL [2] of the same compound?
**A.** The inhibition at 25 µg/mL was 100%.

**Q.** What about the Activity [3] of the same compound?
**A.** Its Activity is “inactive”.

**Q.** And the Activity [4]?
**A.** The Activity was “Active”.

**Q.** What about the inhibition at 10 µg/mL [5] of the same compound?
**A.** The inhibition at 10 µg/mL was 100%.

**Q.** What about the inhibition at 25 µg/mL [6] of the same compound?
**A.** Its inhibition at 25 µg/mL is 100%.

**Q.** And the Activity [7]?
**A.** The Activity was “inactive”.

**Q.** And the inhibition at 50 µg/mL [8]?
**A.** Its inhibition at 50 µg/mL is 100%.

**Q.** What about the inhibition at 10 µg/mL [9] of the same compound?
**A.** Its inhibition at 10 µg/mL is 100%.

**Q.** And the inhibition at 5 µg/mL [10]?
**A.** Its inhibition at 5 µg/mL is 100%.

**Q.** And the inhibition at 50 µg/mL [11]?
**A.** Its inhibition at 50 µg/mL is 100%.

**Q.** And the Activity [12]?
**A.** Its Activity is 1120 mg.

**Q.** And the inhibition at 10 µg/mL [13]?
**A.** The inhibition at 10 µg/mL was 100%.

**Q.** And the Activity [14]?
**A.** The Activity was “Active”.

**Q.** What about the inhibition at 5 µg/mL [15] of the same compound?
**A.** The inhibition at 5 µg/mL was 100%.

**Q.** And the inhibition at 50 µg/mL [16]?
**A.** Its inhibition at 50 µg/mL is 100%.

**Q.** And the Activity [17]?
**A.** The Activity was “Non-toxic”.

**Q.** And the Activity [18]?
**A.** The Activity was “Non-toxic”.

**Q.** What about the MIC [19] of the same compound?
**A.** Its MIC is 25 µg/mL (≈ 67.3 µM).

**Q.** What about the Activity [20] of the same compound?
**A.** The Activity was “inactive”.

**Q.** What about the Activity [21] of the same compound?
**A.** Its Activity is 90 mg.

**Q.** And the Activity [22]?
**A.** The Activity was “Active”.

**Q.** What about the Activity [23] of the same compound?
**A.** The Activity was over 80 µg/mL.

**Q.** And the Activity [24]?
**A.** The Activity was “inactive”.

**Q.** What about the inhibition at 25 µg/mL [25] of the same compound?
**A.** Its inhibition at 25 µg/mL is 100%.

**Q.** What about the Activity [26] of the same compound?
**A.** Its Activity is “Active”.

**Q.** And the Activity [27]?
**A.** Its Activity is “Active”.

**Q.** And the Activity [28]?
**A.** Its Activity is “Active”.

**Q.** And the Activity [29]?
**A.** Its Activity is “inactive”.

**Q.** And the Activity [30]?
**A.** The Activity was “Non-toxic”.

**Q.** And the Activity [31]?
**A.** The Activity was “inactive”.

**Q.** And the inhibition at 50 µg/mL [32]?
**A.** Its inhibition at 50 µg/mL is 100%.

**Q.** What about the Activity [33] of the same compound?
**A.** Its Activity is “inactive”.

**Q.** And the MIC [34]?
**A.** The MIC was 5 µg/mL (≈ 13.5 µM).
